Glyco luc inh: blocks N-linked glycosylation in D54 reporter cells. reporter increase, % at 12.5 µM. 0.23% of 360,000 active. AID 588692. D54 ERlucT glycosylation luciferase reporter, 24 h; percent of 100 nM tunicamycin response;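 active means mean luciferase reporter signal, scaled so untreated is 0 and the glycosylation-blocking control 100, at or above a set limit in every replicate; inconclusive means mean reaches the limit but not every replicate does; inactive means mean below the limit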;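 further: luciferase carries N-glycosylation sites so blocking glycosylation raises the light; 0% = median of neutral control wells and 100% = median of 100 nM tunicamycin wells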
AF4-AF9 inh: inhibitors of human MLL-AF4/AF9 interaction; P42568; AlphaScreen, biotin-AF4 peptide binding to FLAG-AF9; inhibition, % at 10 µM; 0.47% of 350,000 active;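 active means every replicate reaching a set inhibition limit, whatever the replicate mean, cut at about 25% in these data; inconclusive means mean inhibition reaches that limit but some replicates miss it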;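 further: 0% = plate neutral control median and 100% = total signal loss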
Target sequence (P42568 whole entry, looked up): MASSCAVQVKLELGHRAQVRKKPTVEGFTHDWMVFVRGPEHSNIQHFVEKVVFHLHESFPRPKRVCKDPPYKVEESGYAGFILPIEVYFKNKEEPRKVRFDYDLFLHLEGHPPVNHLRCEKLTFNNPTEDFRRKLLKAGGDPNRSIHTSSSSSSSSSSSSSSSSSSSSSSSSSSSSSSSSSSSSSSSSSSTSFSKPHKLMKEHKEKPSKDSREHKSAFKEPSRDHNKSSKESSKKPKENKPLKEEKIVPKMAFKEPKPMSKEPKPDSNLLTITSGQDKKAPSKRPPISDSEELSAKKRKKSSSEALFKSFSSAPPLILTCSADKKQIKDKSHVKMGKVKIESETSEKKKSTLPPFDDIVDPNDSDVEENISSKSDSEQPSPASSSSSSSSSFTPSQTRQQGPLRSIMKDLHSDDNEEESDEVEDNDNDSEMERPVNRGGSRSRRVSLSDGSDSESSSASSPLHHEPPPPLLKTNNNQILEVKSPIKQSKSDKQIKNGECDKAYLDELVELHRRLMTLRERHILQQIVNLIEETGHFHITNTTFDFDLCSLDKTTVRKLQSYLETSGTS
PAX8 reporter: inhibitors of PAX8 transcriptional activity in RMG-I cells; inhibition, % at 12.6 µM; RMG-I TPO-luciferase reporter, SteadyGlo, 24 h; 1.2% of 360,000 active;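 active means mean replicate inhibition at least 60% with every replicate also reaching 60%; inconclusive means only one of the two criteria is met; inactive means mean below 60% and not all replicates reaching 60%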;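 further: luciferase light reporting Pax8 driven TPO promoter activity; plate controls were median of neutral control wells for no effect and mitoxantrone controls for full effect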
FN deposit inh: fibronectin deposition inhibition; AID 743247; AH1F fibroblasts, Alexa488-fibronectin deposition fluorescence, overnight; inhibition, % at 12.6 µM; 0.086% of 350,000 active;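 active means mean inhibition across replicates of 30% or more, regardless of how many single replicates reach that level; inconclusive means mean under 30% yet at least half of replicates reach 30%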;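 further: positive control wells lacked labelled fibronectin entirely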
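Material – AH1F fibroblast monolayer, labelled fibronectin deposition · Reagent – labelled fibronectin 24 nM · Timing – 1 h adhesion, overnight exposure · Measured by – fluorescence at 485 nm excitation, 525 nm emission · Read-out – inhibition of fibronectin deposition signal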
HIV Env fusion: inhibitors of HIV Env-mediated cell fusion; inhibition, % at 12.3 µM; HeLa-JRFL Env/CEM21 cell fusion, luciferase; 1.1% of 360,000 active;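 active means mean replicate inhibition score of at least 50 and every replicate individually at or above 50; inconclusive means only one of the two criteria met; inactive means mean below 50 and not all replicates reaching 50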;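 further: 0% = plate neutral controls and 100% = maraviroc near 300 nM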
EWS-Fli block: EWS/Fli transcriptional activity inhibition; A673 NR0B1-luciferase reporter, viability-normalised; inhibition, % at 12.6 µM; 0.67% of 350,000 active;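 active means mean inhibition of at least 50% after viability correction, with every replicate also passing that limit; inconclusive means mean reaches 50% but only one of two replicates passes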;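 further: firefly luciferase signal divided by Alamar Blue viability fluorescence both relative to DMSO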
* = called active by the depositor; [ ] = remark or other dose. Hits are enriched below; roughly 2.5% of the tested compounds scored in any of these assays.

`C=C1C(=O)C23CCC4C(C)(C(=O)OC)CCCC4(C)C2CCC1(O)C3` (stereo not drawn) gave Glyco luc inh -21, AF4-AF9 inh -3, PAX8 reporter 134*, FN deposit inh 37*, HIV Env fusion -27 and EWS-Fli block 56*.
Screening Cc1cc(-c2cc(C)c(N)cc2C)c(C)cc1N returned Glyco luc inh 2, AF4-AF9 inh 5, PAX8 reporter 6, FN deposit inh -7 and EWS-Fli block -5.
`O=C(C[C@H]1CC[C@H](NC(=O)CC2CC2)[C@H](CO)O1)NCc1ccccc1` gave AF4-AF9 inh -1, PAX8 reporter -22 and EWS-Fli block -2.
Screening Cc1cccc(CS(=O)(=O)c2ncc(Cl)c(C(=O)Nc3c(C)cccc3C)n2)c1 returned Glyco luc inh -12, AF4-AF9 inh -10, PAX8 reporter -13, FN deposit inh 12 and HIV Env fusion 34.
COc1cc(Cl)nn(-c2ccccc2)c1=O was read as Glyco luc inh 0, PAX8 reporter -1, FN deposit inh 2 and HIV Env fusion -41.
Screening O=C(O)C1CCCN1c1nc(-c2ccc(Cl)c(Cl)c2)cc(C(F)(F)F)n1 (stereo not drawn) returned Glyco luc inh -3, AF4-AF9 inh -2, PAX8 reporter 77* and EWS-Fli block 8.
For C[C@@H]1CN([C@@H](C)CO)C(=O)c2cc(NC(=O)Nc3ccccc3)ccc2O[C@@H](C)CCCCO[C@@H]1CN(C)Cc1ccc(C(F)(F)F)cc1 the results were PAX8 reporter 74*, FN deposit inh 4, HIV Env fusion -11[16.7 µM] and EWS-Fli block 4.
For C[C@@H]1CCCCO[C@H](CN(C)Cc2ccc(C(F)(F)F)cc2)[C@H](C)CN([C@@H](C)CO)C(=O)c2cc(NC(=O)CCC(F)(F)F)ccc2O1 the results were AF4-AF9 inh 5, PAX8 reporter 17, HIV Env fusion 23[16.7 µM] and EWS-Fli block -5.
`C[C@@H]1CN([C@@H](C)CO)C(=O)c2cccc(NS(=O)(=O)c3ccc(F)cc3)c2O[C@@H]1CN(C)Cc1ccc(-c2ccccc2)cc1` gave AF4-AF9 inh 4, PAX8 reporter 75*, FN deposit inh -6, HIV Env fusion 75*[16.7 µM] and EWS-Fli block 22.
Screening Cc1ccc(S(=O)(=O)N(C)C[C@@H]2Oc3ccc(NC(=O)Cc4ccccc4)cc3CC(=O)N([C@H](C)CO)C[C@@H]2C)cc1 returned AF4-AF9 inh 0, PAX8 reporter 29, HIV Env fusion 77*[16.7 µM] and EWS-Fli block 3.
For CC(=O)Nc1ccc(N2C(=O)c3cccc4c(O)ccc(c34)C2=O)cc1 the results were Glyco luc inh 1, AF4-AF9 inh 2, PAX8 reporter 3, FN deposit inh -13, HIV Env fusion 10 and EWS-Fli block 9.
For O=c1[nH]nnc2c1ncn2C1OC(CO)C(O)C1O (stereo not drawn) the results were Glyco luc inh -7, AF4-AF9 inh -1, PAX8 reporter 97*, FN deposit inh -3, HIV Env fusion inconclusive and EWS-Fli block 6.
`COc1cc2oc(=O)cc(-c3ccc(-c4ccc(C)cc4)cc3)c2c(OC)c1OC` gave Glyco luc inh -2, AF4-AF9 inh 0, PAX8 reporter 9, HIV Env fusion -44 and EWS-Fli block -2.
Screening COc1cc2sc3ccc(C#Cc4ccccn4)cc3c(=O)c2cc1OC returned Glyco luc inh -1, PAX8 reporter 23, FN deposit inh 5, HIV Env fusion 56* and EWS-Fli block -16.
For Cc1cc(NC(=O)CSCC(=O)Nc2cc(C(F)(F)F)ccc2N2CCCCC2)no1 the results were Glyco luc inh 0, AF4-AF9 inh inconclusive, PAX8 reporter 5, FN deposit inh -12 and EWS-Fli block 10.
`N#Cc1c(NCc2ccccc2)ccnc1NCc1cccnc1` gave Glyco luc inh -2, PAX8 reporter 19 and HIV Env fusion 107*.
Screening CCCNC(=O)[C@H]1[C@H](CO)[C@H]2Cn3c(ccc(-c4ccccc4F)c3=O)[C@H]2N1C returned AF4-AF9 inh -2 and EWS-Fli block -2.
Screening O=C(C[C@@H]1CC[C@H](NC(=O)c2cccc(F)c2)[C@H](CO)O1)NCc1ccc(Oc2ccccc2)cc1 returned AF4-AF9 inh 1, PAX8 reporter 28, HIV Env fusion 62*[16.7 µM] and EWS-Fli block 12.
Screening O=C(C(=Cc1ccccc1)CN1CCCCC1)c1ccccc1 returned Glyco luc inh -20, AF4-AF9 inh 0, PAX8 reporter 104*, FN deposit inh -6, HIV Env fusion -74 and EWS-Fli block 58*.
`CCC(=O)N[C@H]1C=C[C@H](CC(=O)NCc2ccccc2OC)O[C@@H]1CO` gave AF4-AF9 inh -5, PAX8 reporter 11, HIV Env fusion -4[16.7 µM] and EWS-Fli block 3.
For C[C@@H]1CN([C@H](C)CO)C(=O)c2cccc(NC(=O)Nc3ccccc3)c2O[C@@H]1CN(C)Cc1ccc(Cl)c(Cl)c1 the results were AF4-AF9 inh 7, PAX8 reporter 32, FN deposit inh -7, HIV Env fusion -90[16.7 µM] and EWS-Fli block -11.
For CCN1CCN(S(=O)(=O)c2ccc(Cl)c(C(=O)Nc3ccccc3N3CCCC3)c2)CC1 the results were Glyco luc inh -3, AF4-AF9 inh 3, FN deposit inh 1, HIV Env fusion 80* and EWS-Fli block 6.
For Nc1cc(C(=O)OCC(=O)N2CCCC2)ccc1Cl the results were Glyco luc inh 0.
O=C(Nc1ncccc1O)c1ccc(S(=O)(=O)Nc2ccccc2)cc1 was read as Glyco luc inh 129*, AF4-AF9 inh 6, PAX8 reporter 53, FN deposit inh -13 and EWS-Fli block 33.
COC(=O)CN1C(c2ccc(Cl)cc2)=Nc2ccc(Cl)cc2C1c1ccccc1 (stereo not drawn) was read as Glyco luc inh -4, PAX8 reporter 21, FN deposit inh -10 and HIV Env fusion 80*.
`COc1ccc(-c2csc(Nc3ccc(Oc4ccccc4)cc3)n2)cc1` gave Glyco luc inh -3, AF4-AF9 inh -3, PAX8 reporter -11, HIV Env fusion 77* and EWS-Fli block 4.
CCOC(=O)c1c(-c2ccc(F)cc2)csc1NC(=O)CN1C(=O)NC2(CCCCC2C)C1=O (stereo not drawn) was read as Glyco luc inh -4, AF4-AF9 inh 1, PAX8 reporter 99*, FN deposit inh -5, HIV Env fusion -1 and EWS-Fli block 22.
